# Activity calls are given as the source filed them. No cut-off for these calls is given here.
# Tests used:
# [1] = system: HT-29; test: Cytotoxicity against human HT-29 cells assessed as reduction in cell viability incubated for 60 to 72 hrs by MTT assay; type: toxicity, cell-based; conditions: time 60-72 hrs
# In short: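 HT-29 monolayer cells were seeded at about 2.5 × 10^3 per well in DMEM:F12 with 10% FBS and incubated overnight at 37 °C, 5% CO2. Compound was added for 60–72 h. MTT (5 mg/mL in PBS) was added for 2–3 h, crystals were dissolved in DMSO and absorbance read at 590 nm. Results are percent of vehicle control, at least three replicates.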
# [2] = Cytotoxicity against human HT-29 cells assessed as inhibition of spheroid growth; conditions: HT-29 cell spheroids
# [3] = system: Plasma; test: Anticoagulant activity in pooled human plasma assessed as prolongation of activated partial thromboplastin time incubated for 4 mins by coagulometer analysis; type: functional, cell-free
# In short: (§1)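 Pooled normal citrated human plasma (90 μL) mixed with 10 μL compound and 100 μL prewarmed ellagic acid APTT reagent, incubated 4 min at 37 °C, then recalcified with 100 μL prewarmed 25 mM CaCl2. Clot time read on a fibrometer (one-stage recalcification). Water blank gave the baseline. Concentration doubling APTT came from a quadratic trend-line fit.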
# [4] = system: Plasma; test: Anticoagulant activity in pooled human plasma assessed as prolongation of activated partial thromboplastin time at 900 uM incubated for 4 mins by coagulometer analysis; type: functional; in short: as §1
# [5] = system: HT-29; test: Anticancer activity against human HT-29 cells assessed as inhibition of CD133+ expression level; type: functional, cell-based
# [6] = system: HT-29; test: Anticancer activity against human HT-29 cells assessed as inhibition of CXCR4+ expression level; type: functional, cell-based
# [7] = system: HT-29; test: Anticancer activity against human HT-29 cells assessed as inhibition of DCAMLK1 expression level; type: functional, cell-based
# [8] = system: HT-29; test: Anticancer activity against human HT-29 cells assessed as inhibition of LGR5 expression level; type: functional, cell-based
# [9] = system: HT-29; test: Antitumor activity against human HT-29 cells xenografted in NCR nude mouse assessed as reduction in tumor growth at 100 mg/kg, ip administered 3 times a week for 3 weeks; type: functional, organism-based
SMILES,Activity [1],IC50 [2],Activity [3],APTT [4],Activity [5],Activity [6],Activity [7],Activity [8],Activity [9]
O=c1c(OS(=O)(=O)[O-])c(-c2ccc(OS(=O)(=O)[O-])c(OS(=O)(=O)[O-])c2)oc2cc(OS(=O)(=O)[O-])cc(OCC3CCC(COc4cc(OS(=O)(=O)[O-])cc5oc(-c6ccc(OS(=O)(=O)[O-])c(OS(=O)(=O)[O-])c6)c(OS(=O)(=O)[O-])c(=O)c45)CC3)c12.[Na+].[Na+].[Na+].[Na+].[Na+].[Na+].[Na+].[Na+] (stereo not given),Non-Toxic,4 µM,–,–,–,–,–,–,–
O=c1c(OS(=O)(=O)[O-])c(-c2ccc(OS(=O)(=O)[O-])cc2OS(=O)(=O)[O-])oc2cc(OS(=O)(=O)[O-])cc(OCC3CCC(COc4cc(OS(=O)(=O)[O-])cc5oc(-c6ccc(OS(=O)(=O)[O-])cc6OS(=O)(=O)[O-])c(OS(=O)(=O)[O-])c(=O)c45)CC3)c12.[Na+].[Na+].[Na+].[Na+].[Na+].[Na+].[Na+].[Na+] (stereo not given),Non-Toxic,17.9 µM,–,–,–,–,–,–,–
O=c1c(OS(=O)(=O)[O-])c(-c2ccc(OS(=O)(=O)[O-])c(OS(=O)(=O)[O-])c2)oc2cc(OS(=O)(=O)[O-])cc(OCCCOc3cc(OS(=O)(=O)[O-])cc4oc(-c5ccc(OS(=O)(=O)[O-])c(OS(=O)(=O)[O-])c5)c(OS(=O)(=O)[O-])c(=O)c34)c12.[Na+].[Na+].[Na+].[Na+].[Na+].[Na+].[Na+].[Na+],Non-Toxic,29.6 µM,Dose-Dependent Effect,68 s,Active,Active,Active,Active,Active
O=c1cc(-c2ccc(OS(=O)(=O)[O-])cc2)oc2cc(OS(=O)(=O)[O-])cc(OCC3CCC(COc4cc(OS(=O)(=O)[O-])cc5oc(-c6ccc(OS(=O)(=O)[O-])cc6)cc(=O)c45)CC3)c12.[Na+].[Na+].[Na+].[Na+] (stereo not given),Non-Toxic,46 µM,–,–,–,–,–,–,–
